A selection: hits, their analogues and other compounds. The true share with any hit is near 2.6%.
GRK2 aptamer HTS = blocks RNA aptamer binding to human GRK2; AID 488847; inhibition of aptamer binding, % at 10 µM; bead flow cytometry, FAM-aptamer displacement from GRK2; actives 0.59% (n = 330,000); P25098;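 active = inhibition of aptamer binding above 40%, roughly 3 SD of noise, on plates passing a quality check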;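 note: median bead fluorescence of bound FAM aptamer so fluorescent compounds give negative values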
Target sequence (P25098 whole entry, looked up): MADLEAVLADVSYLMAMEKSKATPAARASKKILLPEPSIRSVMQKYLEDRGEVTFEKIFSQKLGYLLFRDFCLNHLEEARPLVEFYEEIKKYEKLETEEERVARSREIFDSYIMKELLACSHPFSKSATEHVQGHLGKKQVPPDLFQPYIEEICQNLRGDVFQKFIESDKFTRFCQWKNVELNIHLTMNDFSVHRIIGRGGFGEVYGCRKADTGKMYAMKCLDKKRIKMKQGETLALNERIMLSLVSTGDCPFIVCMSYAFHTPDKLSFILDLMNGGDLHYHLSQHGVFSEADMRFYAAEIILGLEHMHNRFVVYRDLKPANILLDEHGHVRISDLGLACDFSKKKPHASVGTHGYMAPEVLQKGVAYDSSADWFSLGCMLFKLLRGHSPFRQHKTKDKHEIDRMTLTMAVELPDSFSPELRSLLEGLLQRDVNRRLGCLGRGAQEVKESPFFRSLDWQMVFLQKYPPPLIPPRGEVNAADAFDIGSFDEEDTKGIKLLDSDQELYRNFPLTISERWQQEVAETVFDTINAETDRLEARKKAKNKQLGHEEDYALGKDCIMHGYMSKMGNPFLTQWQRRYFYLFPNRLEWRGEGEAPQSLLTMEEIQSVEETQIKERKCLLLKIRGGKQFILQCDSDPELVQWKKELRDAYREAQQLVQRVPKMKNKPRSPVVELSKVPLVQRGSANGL
SKN-1 inh = inhibitors of C. elegans SKN-1. actives 0.49% (n = 360,000). AID 624304. C. elegans VP596 Pgst-4::GFP/RFP ratio, acrylamide-induced, 24 h. inhibition, % at 21.8 µM;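 active = interference check ratio from 0.5 to 1.5 plus GFP to RFP signal ratio inhibition reaching or exceeding a fixed threshold, cut at about 30% in these data, passing the limit was not always enough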
Myeloid diff 2 = myeloid differentiation induction; ER-HoxA9 myeloid progenitors, lysozyme-GFP differentiation, flow cytometry; calls only at 10 µM; actives 1% (n = 360,000); AID 624256;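 active = normalized GFP-positive differentiation at or above the plate's own cutoff, the solvent-only control mean plus 3 SD; inconclusive = no clear call, values can overlap the other calls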;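 note: cells exposed to compound for four days before flow analysis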
Rce1 inhib = inhibitors of yeast Ras-converting enzyme; actives 0.27% (n = 290,000); Q03530; yeast membranes, quenched prenylated peptide cleavage fluorescence; calls only;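 active = fall in fluorescence gain of 50% or more versus controls, with final raw signal at or below 3038400; inconclusive = same 50% fall but final raw signal above 3038400; inactive = fall in fluorescence gain under 50%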
Rin1-Abl PPI inh = inhibitors of human Rin1-Abl protein interaction; P00519+Q13671; TR-FRET Rin1/Abl binding, biochemical; inhibition, % at 7.35 µM; actives 0.4% (n = 360,000); AID 588664; in the data active = inhibition above about 5%, passing the limit was not always enough
T cell HTS = modulates CD8 T cell binding to vesicles. 2C CD8+ T cell-vesicle binding, flow cytometry; active compounds read low. response (vesicle binding), % at 7 µM. actives 0.068% (n = 330,000). AID 2052;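 active = response, share of CD8 T cells binding vesicles, and their 90th percentile fluorescence all below set limits, cut at about 80% in these data, passing the limit was not always enough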;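 note: values below 100% mean blocked vesicle binding to the CD8+ T cells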
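incubation = binding step 1.5 h, 37 °C, antibody labelling 20 min, ice | test system = 2C mouse CD8+ T cells | read-out basis = percent CD8+ FL2 mean versus row control | controls = Peptide-free naked vesicles (low) and QL9 vesicles with 0.7% DMSO vehicle (high) | detection = flow cytometry of vesicle-bound cells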
Numbers stand for hits; 0 = inactive; ? = inconclusive; - = no result given; + = active, no number; ! = not active in a repeat.

SMILES | GRK2 aptamer HTS | SKN-1 inh | Myeloid diff 2 | Rce1 inhib | Rin1-Abl PPI inh | T cell HTS
O=C(O)COc1ccc(/C=C/c2nc3ccc([N+](=O)[O-])cc3s2)cc1 | 0 | 0 | 0 | 0 | 0 | 0
O=C1N(Cc2cccc(Cl)c2)C[C@@H]2C[C@@H](c3c[nH]c4ccccc34)N3CCC[C@@]123 | 0 | 0 | + | 0 | 0 | 0
O=C(OCC(=O)N1CCCCCC1)c1cc(S(=O)(=O)N2CCOCC2)ccc1F | - | 0 | 0 | - | 0 | -
C/C(=N\NC(=O)CCC(=O)NCc1ccccc1)c1ccc([N+](=O)[O-])cc1 | 0 | 0 | 0 | - | 0 | 0
CC(C)NC(=O)c1cnc(N2CCN(c3ccccn3)CC2)c2ccccc12 | 0 | 0 | 0 | 0 | 0 | 0
Cc1[nH]c2ccccc2c1N=Nc1ccc(F)cc1 | 0 | 87 | 0 | 0 | 0 | 0
COc1ccc(NS(=O)(=O)c2cccc(-c3nnc(-c4ccccc4)o3)c2)cc1 | 0 | 34 | 0 | 0 | 0 | 0
Cc1ccc(-c2nc(=S)c3c(n2CCN2CCOCC2)CC(C)(C)OC3)cc1 | 0 | 36 | 0 | 0 | 0 | 0
CCn1cc(/C=C(\NC(=O)c2ccccc2F)C(=O)N2CCOCC2)c2ccccc21 | 0 | 0 | 0 | + | 0 | 0
COc1ccc(/C=C2/C(=O)N(c3c(F)c(F)c(F)c(F)c3F)N=C2C)cc1 | - | 0 | 0 | 0 | 0 | 0
C=CCc1cc(Cl)ccc1OC(=O)Nc1cccc(Cl)c1 | 0 | 0 | 0 | 0 | 0 | 0
CC(=O)Oc1ccc(C(=O)Nc2cccc(-c3nnc(-c4ccco4)o3)c2)cc1 | 0 | 0 | + | 0 | 0 | 0
CC(=O)Nc1ccc(Oc2cc(NC(C)=O)cc([N+](=O)[O-])c2)cc1 | 0 | 0 | 0 | 0 | 0 | 0
COc1cccc(NC(=O)C(C)OC(=O)c2n[nH]c3ccccc23)c1 (centres undefined) | 0 | 0 | 0 | - | 0 | 0
COC(=O)c1c(NC(=O)c2ccccc2)sc(C(N)=O)c1C | 0 | 0 | 0 | 0 | 0 | 0
CC(=O)Nc1nc2c(F)cccc2s1 | 0 | 0 | 0 | 0 | 0 | 0
C=CCNC(=O)CSCc1ccc(Br)cc1 | 0 | 0 | + | 0 | 0 | 0
c1ccc(SCc2nc3ccccc3s2)nc1 | 0 | 0 | 0 | 0 | 0 | 0
CN(CCc1ccccc1)C(=O)c1cccc(NC(=O)Cc2cccc(NC(=O)C3CCCN(C(=O)C4CC4)C3)c2)c1 (centres undefined) | - | 0 | 0 | - | 0 | -
CCOC(=O)[C@]12CCCC=C1N(Cc1ccco1)C(=O)[C@H](CC(=O)N1CCN(C(=O)c3ccco3)CC1)C2 | - | 0 | 0 | - | - | -
CCOc1ccc(NC(=O)CSc2ncn[nH]2)cc1 | 0 | 0 | 0 | 0 | 0 | 0
CN1/C(=C\C(=S)NC(=O)c2cccc(Br)c2)C(C)(C)c2ccccc21 | 0 | 0 | + | 0 | 0 | 0
CC(C)c1ccccc1NS(=O)(=O)N(C)C | 0 | 0 | 0 | 0 | 0 | 0
COc1cc(C(=O)NNC(=O)CCOc2ccccc2)cc(OC)c1OC | 0 | 0 | + | - | 0 | 0
O=C(COC(=O)CN1C(=O)COc2ccccc21)NCc1ccc(F)cc1 | 0 | 0 | 0 | 0 | 0 | 0
SMILES | GRK2 aptamer HTS | SKN-1 inh | Myeloid diff 2 | Rce1 inhib | Rin1-Abl PPI inh | T cell HTS
OC(c1ccccn1)c1c[nH]c2ccccc12 (centres undefined) | 0 | 36.8 | 0 | 0 | 0 | 0
CCn1cc(/C=C(\NC(=O)c2ccccc2OC)C(=O)N2CCOCC2)c2ccccc21 | - | 0 | 0 | - | 0 | -
COC(=O)CCN(c1ccccc1)S(=O)(=O)c1cc(-c2cc(C)no2)ccc1C | 0 | 0 | 0 | 0 | 0 | 0
Cc1ccc(C)c(Cn2nnc3c(=O)[nH]c(C4CCCN(C(=O)c5ccco5)C4)nc32)c1 (centres undefined) | 0 | 0 | 0 | 0 | 0 | 0
CSCCC(NC(=O)COc1ccccc1)C(=O)N1CCN(c2ccccc2O)CC1 (centres undefined) | 0 | 0 | 0 | 0 | 0 | 0
COc1cccc(C(=O)Nc2nnc(SCC(=O)NC3CCCC3)s2)c1 | 0 | 0 | 0 | + | 0 | 0
CC(C)N1CC(O)=C(c2nc3ccccc3[nH]2)C1=N | 0 | 0 | 0 | 0 | 0 | 0
Cc1ccc(SCCC(=O)Nc2ccc(OCc3ccccc3)cc2)cc1 | 0 | 0 | 0 | 0 | 0 | 0
O=c1c(Cl)c2oc3ccccc3nc-2c2ccccc12 | 0 | 0 | + | 0 | 0 | 0
CC(=O)OC1CCC2(C)C(COc3ccc4ccc(=O)oc4c3)C(C)(O)CCC2C1(C)C (centres undefined) | 0 | 0 | 0 | + | 0 | 0
COC(=O)[C@@]1(Cc2ccc(OC)cc2)[C@@H]2C(=CC(=O)[C@H]2CC(=O)C(=O)N2CCCC2)CN1C(=O)c1ccccc1 | 0 | 0 | + | - | 0 | 0
O=C(CS(=O)(=O)c1ccccc1)Nc1nnc(C(F)(F)F)s1 | 0 | 0 | 0 | 0 | 0 | 0
CC(=O)Nc1cccc2c1C(=O)N(c1ccccc1OC(C)=O)C2=O | 0 | 0 | 0 | 0 | 0 | 0
CCOC(=O)c1c(-c2ccccc2)oc2ccc(OCC(O)CNCCN(C)C)cc12 (centres undefined) | 0 | 0 | - | + | 0 | 0
c1ccc(OCCSc2nc3ccccc3o2)cc1 | 0 | 39 | 0 | 0 | 0 | 0
Cc1ccc(NC(=O)CN2CCc3ccccc3C2)cc1F | 0 | 0 | 0 | 0 | 0 | 0
Clc1ccc(-n2nnc(-c3nccs3)n2)cc1Cl | - | 61 | 0 | 0 | 0 | -
CN(C)S(=O)(=O)NC(c1ccccc1)c1ccccc1 | 0 | 36 | 0 | 0 | 0 | 0
CN1C(=O)NC(NS(=O)(=O)c2ccc(N)cc2)(C(F)(F)F)C1=O (centres undefined) | 0 | 0 | 0 | 0 | 0 | 0
O=C1/C(=C\c2cc(Cl)c(O)c(Cl)c2)SC(=S)N1Cc1ccccc1 | 0 | 0 | + | 0 | 0 | 0
CCOc1cc(CNCCSc2nnnn2C)cc(Br)c1OCc1ccccc1F | 0 | 39 | 0 | 0 | 0 | 0
COc1cc(C2C3=C(CC(C)(C)CC3=O)N(C)C3=C2C(=O)CC(C)(C)C3)cc(Br)c1O | 0 | 0 | 0 | 0 | 0 | 0
Cc1c(O)ccc(/C(Cc2ccc3ccccc3n2)=N\N)c1O | 0 | 0 | + | 0 | 0 | 0
COc1ccc(-n2nnnc2C(c2ccccc2OC(F)(F)F)N2CCN(C/C=C/c3ccccc3)CC2)cc1 (centres undefined) | - | 0 | + | - | 0 | -
N#CCSc1ccccc1NC(=O)CN1C(=O)C2CC=CCC2C1=O (centres undefined) | - | 0 | + | - | 0 | -
SMILES | GRK2 aptamer HTS | SKN-1 inh | Myeloid diff 2 | Rce1 inhib | Rin1-Abl PPI inh | T cell HTS
COC(=O)c1sc2cnccc2c1N | 0 | 0 | 0 | + | 0 | 0
COc1ccc(CSc2ccc(-c3nc4ccccn4c3NCc3ccccc3)cc2OC)cc1 | 0 | 0 | 0 | + | 0 | 0
CCOC(=O)C1CCCN(S(=O)(=O)c2ccc3c(c2)N(C)C(=O)CC(=O)N3C)C1 (centres undefined) | 0 | 0 | + | 0 | 0 | 0
O=C(NCC(=O)N1CCOCC1)c1ccc(Cl)c(Cl)c1 | 0 | 37 | 0 | - | 0 | 0
COc1ccc(OCC(=O)Sc2ccc(C)cc2)cc1 | 0 | 43 | 0 | 0 | 0 | 0
OCC[C@H]1C[C@@H](O)[C@H](O)[C@]2(CCCO2)O1 | - | 0 | 0 | 0 | 0 | -
COCc1cc(C)nc(SCC(=O)Nc2ccc(C)c(C)c2)c1C#N | 0 | 45.3 | 0 | 0 | 0 | 0
CCn1c(-c2ccc(C(C)(C)C)cc2)n[nH]c1=S | 0 | 0 | 0 | 0 | 0 | 0

Screening data (PubChem BioAssay)
